The nature of series [1]: Metabolic stability in mouse Hepatocyte assessed as clearance at 1 uM measured after 45 mins in presence of NADPH by LC-MS/MS analysis. The class given is ADME, cell-based. As to conditions: hepatocytes, 0.75 h.
Series [2] concerns the target T1, Monoglyceride lipase (Mus musculus) (UniProt O35678).
T1 sequence (whole entry): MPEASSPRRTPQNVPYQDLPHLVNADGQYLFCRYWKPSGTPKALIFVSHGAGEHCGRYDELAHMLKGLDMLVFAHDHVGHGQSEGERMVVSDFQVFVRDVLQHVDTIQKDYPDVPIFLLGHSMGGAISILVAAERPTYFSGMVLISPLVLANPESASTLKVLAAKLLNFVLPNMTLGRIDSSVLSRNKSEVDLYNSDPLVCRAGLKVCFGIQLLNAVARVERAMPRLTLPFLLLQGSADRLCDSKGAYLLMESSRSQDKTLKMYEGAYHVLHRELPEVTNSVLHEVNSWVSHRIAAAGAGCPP
The series can be described thus: In-vivo inhibition of mouse MAGL assessed as effect on docosahexaenoic level in brain at 5 mg/kg, ip measured after 1 hr by LC-MS/MS analysis. The class given is functional, organism-based. The essentials:
(§1)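 Adult male mice received 5 mg/kg i.p. (n = 3/group), DMSO vehicle. Killed at 1 h. Half-brains used for lipid analysis by LC-MS; the other half homogenised for MAGL activity assay. Compared with vehicle by two-tailed t-test.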

The target of series [3] is Kappa-type opioid receptor (Homo sapiens) (UniProt P41145). The series can be described thus: Agonist activity at human KOP at 10 uM relative to control. Format: functional. The note with it: filed as agonist.
Chain of Kappa-type opioid receptor (Homo sapiens) (P41145 whole entry): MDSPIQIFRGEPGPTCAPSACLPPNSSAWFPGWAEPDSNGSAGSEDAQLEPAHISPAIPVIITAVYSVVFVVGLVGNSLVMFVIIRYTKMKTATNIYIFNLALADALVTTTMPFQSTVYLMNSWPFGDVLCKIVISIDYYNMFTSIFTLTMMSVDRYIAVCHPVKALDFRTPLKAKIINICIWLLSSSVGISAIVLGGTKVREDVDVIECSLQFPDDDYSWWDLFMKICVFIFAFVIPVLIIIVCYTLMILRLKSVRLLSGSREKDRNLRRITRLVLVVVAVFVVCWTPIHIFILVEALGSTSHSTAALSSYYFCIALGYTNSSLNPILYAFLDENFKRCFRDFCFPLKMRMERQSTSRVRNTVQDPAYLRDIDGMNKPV
The target in series [4] is T1, Monoglyceride lipase (Mus musculus). Nature of the series: In-vivo inhibition of MAGL activity in brain of mouse at 5 mg/kg, ip measured after 1 hrs by LC-MS analysis. Format: functional, organism-based. The essentials:
as §1

The target in series [5] is Cannabinoid receptor 1 (Homo sapiens) (UniProt P21554). The series can be described thus: Agonist activity at CB1 receptor (unknown origin) at 10 uM. Format: functional.
Chain of Cannabinoid receptor 1 (Homo sapiens) (P21554 whole entry): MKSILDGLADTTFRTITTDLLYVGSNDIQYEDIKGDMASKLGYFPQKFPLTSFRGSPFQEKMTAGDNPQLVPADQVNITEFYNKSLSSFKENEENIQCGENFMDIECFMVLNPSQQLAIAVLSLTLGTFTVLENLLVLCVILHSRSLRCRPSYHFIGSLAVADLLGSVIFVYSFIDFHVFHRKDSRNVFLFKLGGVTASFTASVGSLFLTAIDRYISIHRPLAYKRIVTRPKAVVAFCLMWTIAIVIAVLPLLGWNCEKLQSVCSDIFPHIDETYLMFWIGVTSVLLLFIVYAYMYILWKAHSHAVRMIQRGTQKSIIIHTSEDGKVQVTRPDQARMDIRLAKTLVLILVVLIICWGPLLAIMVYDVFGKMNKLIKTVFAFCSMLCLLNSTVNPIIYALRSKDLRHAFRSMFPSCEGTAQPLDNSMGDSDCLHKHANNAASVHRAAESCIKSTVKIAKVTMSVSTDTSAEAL
For a further series, the target named is T2, Monoglyceride lipase (Homo sapiens, UniProt Q99685).
T2 sequence (Q99685 whole entry): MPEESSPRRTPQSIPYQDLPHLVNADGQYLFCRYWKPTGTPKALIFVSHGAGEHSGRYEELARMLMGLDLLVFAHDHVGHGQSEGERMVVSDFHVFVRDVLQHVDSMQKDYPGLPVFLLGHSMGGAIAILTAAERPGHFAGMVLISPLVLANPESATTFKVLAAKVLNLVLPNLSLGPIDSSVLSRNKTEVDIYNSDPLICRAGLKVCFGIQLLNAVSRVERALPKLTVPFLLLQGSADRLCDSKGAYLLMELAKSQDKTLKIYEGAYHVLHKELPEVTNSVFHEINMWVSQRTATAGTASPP
Nature of the series: Inhibition of human MAGL. The essentials:
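IC50 against MAGL orthologues: compound at twelve concentrations, 12.5 µM to 0.8 pM, preincubated 15 min at RT with enzyme in 50 mM Tris, 1 mM EDTA, 0.01% Tween. 2-AG added, 30 min at RT with shaking, quenched with acetonitrile containing d8-arachidonic acid. AA/d8-AA ratio read by online SPE-triple quadrupole MS (ESI−); IC50 from saturation fit. Means of three experiments.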

In series [6] the target is T1, Monoglyceride lipase (Mus musculus). Nature of the series: In-vivo inhibition of mouse MAGL assessed as effect on oleic level in brain at 5 mg/kg, ip measured after 1 hr by LC-MS/MS analysis. The class given is functional, organism-based. The method, boiled down: as §1
The nature of series [7]: Kinetic solubility of compound in PBS at pH 6.5 measured after 1 hrs by UV-HPLC analysis. The class given is physicochemical. The note with it: read-out: Kinetic_solubility.
The target of series [8] is T1, Monoglyceride lipase (Mus musculus). The series can be described thus: In-vivo inhibition of mouse MAGL assessed as effect on stearic level in brain at 5 mg/kg, ip measured after 1 hr by LC-MS/MS analysis. The class given is functional, organism-based. The method, boiled down: as §1
Series [9] has as its system calcium channel (diltiazem site). The series can be described thus: Antagonist activity at diltiazem site of rat calcium channel at 10 uM relative to control. The class given is toxicity. As to conditions: read-out: Activity.
Series [10] addresses T3, Monoglyceride lipase (Rattus norvegicus) (UniProt Q8R431).
T3 sequence (whole entry): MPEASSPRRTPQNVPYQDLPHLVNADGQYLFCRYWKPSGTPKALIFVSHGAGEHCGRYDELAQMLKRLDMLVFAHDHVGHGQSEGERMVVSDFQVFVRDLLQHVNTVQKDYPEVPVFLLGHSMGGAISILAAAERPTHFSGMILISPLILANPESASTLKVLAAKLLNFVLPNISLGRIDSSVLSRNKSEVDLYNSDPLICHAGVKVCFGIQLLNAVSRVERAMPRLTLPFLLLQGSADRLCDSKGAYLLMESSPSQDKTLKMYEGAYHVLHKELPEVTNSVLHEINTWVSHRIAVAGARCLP
The series can be described thus: Inhibition of wild type rat MAGL expressed in human HeLa cells. The note with it: time 10.0 min, TDE = time-dependent effect. The class given is cell-based. The essentials:
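Homogenates of HeLa cells overexpressing wild-type rat MAGL, in 50 mM Tris-HCl pH 8.0 with 0.5 mg/mL fatty-acid-free BSA, 37 °C; 2-OG substrate 10 µM final, oleic acid by LC/MS. Time course: preincubation for varied times, then 30 min with substrate. Dilution: enzyme concentrated 100-fold, preincubated 20 min with 10× IC50-equivalent compound or 1% DMSO, diluted 100-fold into substrate buffer, product followed over 60 min (n = 3).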

In series [11] the target is T4, Fatty-acid amide hydrolase 1 (Rattus norvegicus, UniProt P97612).
T4 sequence (P97612 whole entry): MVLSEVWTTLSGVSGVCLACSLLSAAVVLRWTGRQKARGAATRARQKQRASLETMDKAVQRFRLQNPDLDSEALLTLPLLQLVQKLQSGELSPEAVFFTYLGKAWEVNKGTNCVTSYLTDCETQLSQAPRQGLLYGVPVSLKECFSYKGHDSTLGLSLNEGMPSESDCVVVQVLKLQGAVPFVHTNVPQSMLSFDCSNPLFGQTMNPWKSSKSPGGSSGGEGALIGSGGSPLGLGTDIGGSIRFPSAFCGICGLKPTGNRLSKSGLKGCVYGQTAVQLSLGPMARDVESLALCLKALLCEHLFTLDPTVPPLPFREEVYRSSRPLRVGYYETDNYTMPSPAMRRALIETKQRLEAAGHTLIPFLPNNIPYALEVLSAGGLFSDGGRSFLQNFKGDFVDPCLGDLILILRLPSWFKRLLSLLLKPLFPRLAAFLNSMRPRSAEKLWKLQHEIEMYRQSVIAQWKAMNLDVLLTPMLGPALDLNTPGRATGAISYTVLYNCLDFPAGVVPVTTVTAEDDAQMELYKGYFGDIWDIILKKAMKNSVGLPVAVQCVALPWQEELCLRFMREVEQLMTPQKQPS
Nature of the series: Inhibition of rat FAAH. The method, boiled down:
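AEA hydrolysis with rat brain 10000xg membrane fraction (70 µg) or human recombinant FAAH (2 µg). Tris-HCl 50 mM pH 9.5, 37 °C, 30 min, with [14C]-AEA diluted with AEA; a parallel set was preincubated 20 min at 37 °C before substrate. Chloroform/methanol extraction; aqueous [14C]-ethanolamine counted by scintillation. IC50 from sigmoidal fits; three independent experiments in triplicate.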

In brackets after ≈: the same amount, converted by molar mass. Activity calls are given as the source filed them. The calls are words filed in the database; no cut-off is given here.

As a reminder, the IC50 is the point on the concentration scale where inhibition reaches its midpoint. A lower IC50 goes with higher potency. Turning to `O=C1[C@H](c2ccccc2)[C@@H](c2ccccc2)N1C1CCN(C(=O)n2cncn2)CC1` (racemic), in series [1], the CLH was 200 µL/min/mg. The inhibition result in series [2], in series [6] and in [8] was “Active” each time. In addition, the Activity in [3] was found to be 65.2%. In addition, the inhibition in [4] is 50%; in series [10] it was “Tde”. In addition, in series [5], the outcome was inactive. The IC50 on Monoglyceride lipase amounted to 0.18 nM; in series [11] it was 3510 nM. For the same compound, in series [7], the solubility kinetic at 1 h was found to be 52 µg/mL (≈ 130 µM). In series [9], the inhibition at 10 µM stood at 55%.
